Assay results published in PMC10209341 (Heliyon, 2023).
Read-outs that look alike come from different tables or passages of the source.

Experiments:
VEGFR1 = VEGFR1 (Homo sapiens, UniProt P17948); experiment: Kinase inhibition assay; assay type: biochemical
Method in brief: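 Kinase activity tested by a contract provider over a gradient of test-compound concentrations. IC50 derived by fitting the concentration–response data.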

VEGFR2 = VEGFR2 (Homo sapiens, UniProt P35968); experiment: Kinase inhibition assay; assay type: biochemical
Method in brief: (§1)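 Run by an outside contract provider as part of a panel covering VEGFR1-3, FGFR1-4 and PDGFR. Test compound was tested across a gradient of concentrations, and IC50 was calculated from the resulting concentration-response data.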

VEGFR3 = VEGFR3 (Homo sapiens, UniProt P35916); experiment: Kinase inhibition assay; assay type: biochemical
Method in brief: as §1

HUVECs [1] = experiment: MTT assay in HUVECs; assay type: cell-based; conditions: Homo sapiens, HUVEC, 48 h
VEGF165-induced HUVECs = experiment: EdU incorporation assay in HUVECs; assay type: cell-based
Method in brief: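 HUVECs were kept in medium with 10% FBS at 37 °C and 5% CO2, then plated at 1 × 10^4 cells/well in 96-well plates. Cells received a range of test-compound concentrations or solvent control and were stained with an EdU proliferation kit plus Hoechst 33342. Under a fluorescence microscope, the read-out was the ratio of EdU-positive to Hoechst-positive cells. Values are mean ± SD from three independent experiments.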

HUVECs [2] = experiment: Wound healing; assay type: cell-based; conditions: 1.25 μM, 24 h
Method in brief: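 HUVEC monolayers in 6-well plates were scratch-wounded, washed with PBS and treated with test compound (1.25 μM). Wounds were photographed under a microscope after 24 h. Values are mean ± SD from three independent experiments.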

HUVECs [3] = experiment: Transwell invasion assay of HUVECs; assay type: cell-based; conditions: 1.25 μM, 24 h
Method in brief: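 HUVECs (4 × 10^4) in growth-factor-free ECM medium went into Matrigel-coated transwell upper chambers; the lower chamber held ECM with growth factors. Test compound (1.25 μM) or DMSO was added to the upper cells for 24 h. Non-invading cells were scraped off, and invaded cells were fixed in 4% paraformaldehyde, stained with crystal violet and photographed. Values are mean ± SD, n = 3.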

HUVECs [4] = experiment: HUVEC tube formation assay; assay type: cell-based; conditions: 3 μM, 6 h
Method in brief: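 Wells were pre-chilled, coated with Matrigel and polymerised at 37 °C for 1 h. HUVECs in ECM medium were seeded on the Matrigel at 2 × 10^4 cells/well together with test compound (3 μM). After 6 h, tube formation was observed by microscopy. Values are mean ± SD from three independent experiments.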

[5] = tested on: transgenic zebrafish embryos; experiment: Angiogenesis in flk:eGFP transgenic zebrafish; assay type: in vivo; conditions: 3 μM, 16 h
VEGFR2 phosphorylation = experiment: Western blot of VEGF-induced phosphorylation in HUVECs; assay type: cell-based; conditions: 3.3 μM
Method in brief: (§2)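 HUVEC lysates made in RIPA buffer and protein measured by BCA. 100 μg protein run on 10% SDS-PAGE and transferred to nitrocellulose. Membranes blocked 2 h in TBST with 5% milk, then primary antibody overnight at 4 °C and secondary 1 h at room temperature. Bands detected by ECL.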

STAT3 phosphorylation = experiment: as above; assay type: cell-based; conditions: 1.0 μM
Method in brief: as §2

ERK phosphorylation = experiment: as above; assay type: cell-based; conditions: 0.3 μM
Method in brief: as §2

[6] = tested on: HepG2, Hepa3B2.1-7 and HCT116 cells; experiment: MTT and crystal violet; assay type: cell-based; conditions: MTT and crystal violet staining, time- and dose-dependent
Method in brief: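 MTT: cells (2–5 × 10^3 per well) attached 24 h, then given graded concentrations of test compound (in DMSO): 6 days for liver cancer lines, 3 days for HCT116, and various times. MTT (5 mg/mL) added for 4 h; formazan dissolved in DMSO and absorbance read at 570 nm. Colony assay: 1.5 × 10^3 cells per well treated 10 days, fixed in 4% PFA 20 min, stained with 0.5% crystal violet 10 min, counted. Three independent experiments.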

HCT116 xenograft [7] = experiment: HCT116 xenograft, initial tumor model; assay type: in vivo, Balb/c nude mice
Method in brief: (§3)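 Female Balb/c nude mice, 6–8 weeks old. HCT116 cells (5 × 10^6 in 100 μL PBS) injected s.c. into the right flank. All given orally once daily. Tumour volume (0.5 × a × b²) measured every three days.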

HCT116 xenograft [8] = experiment: HCT116 xenograft, medium-term tumor model; assay type: in vivo, Balb/c nude mice; conditions: for tumor inhibitory rate: medium-term HCT116 model
Method in brief: as §3

HepG2 xenograft = experiment: HepG2 hepatoma xenograft model; assay type: in vivo, Balb/c nude mice
Method in brief: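 Female Balb/c nude mice, 6–8 weeks old, carrying s.c. HepG2 xenografts. Tumours established as for the HCT116 initial model (~150 mm3). Groups: vehicle, test compound 50 mg/kg, reference drug 30 mg/kg; n = 5. Tumour volume (0.5 × a × b²) measured every three days and body weight followed. At the end of treatment, organs taken for H&E.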

Hep3B2.1-7 xenograft = experiment: Hep3B2.1-7 hepatoma xenograft model; assay type: in vivo, Balb/c nude mice; conditions: Hep3B2.1-7 model; for growth inhibition rate: terminated day 15
Method in brief: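 Female Balb/c nude mice, 6–8 weeks old, carrying s.c. Hep3B2.1-7 xenografts. Tumours established as for the HCT116 initial model (~150 mm3). Tumour volume (0.5 × a × b²) measured every three days and body weight monitored. At the end, mice sacrificed under anaesthesia and major organs taken for H&E.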

tumor tissues = experiment: Immunohistochemistry of xenograft tumor tissues; assay type: in vivo, Balb/c nude mice; conditions: vs controls
Method in brief: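 At the end of xenograft treatment, mice sacrificed under anaesthesia and tumours excised. Tumour sections stained by immunohistochemistry for Ki67 (proliferation) and CD31 (microvessels), plus TUNEL for apoptotic cells. Imaged at ×20.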

Sub-acute toxicity study = assay type: in vivo, C57BL/6 mice; conditions: for deaths during the study / body weight: 25 days; for deaths during the study: female C57BL/6 mice
Method in brief: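 Female C57BL/6 mice dosed orally for 25 days with vehicle, test compound 100 mg/kg or reference drug 40 mg/kg. Body weight and survival followed. Livers imaged and H&E stained. Plasma BUN, CREA, GLB, UREAL, ALP, AST and ALT measured (n = 3).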

LO2 cells [9] = experiment: Microscopy imaging of cell morphology; assay type: cell-based; conditions: 48 h
Method in brief: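 LO2 cells exposed 48 h to test compound or reference drug and imaged by microscopy. Scored features were apoptotic bodies and ballooned cell membranes typical of pyroptosis.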

[10] = tested on: N-GSDME and cleaved-caspase3 in HCT116, Hep3B2.1-7 and HepG2 cells; experiment: Western blot of pyroptosis-related proteins; assay type: cell-based; conditions: 48 h
Method in brief: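 HCT116, Hep3B2.1-7 and HepG2 cells treated 48 h with graded concentrations of test compound or reference drug, then lysed in RIPA. 100 μg protein run on 10% SDS-PAGE and blotted to nitrocellulose. Probed for GSDME, N-GSDME, caspase-3 and cleaved caspase-3, with ECL detection. Bands quantified as ratio to GAPDH; three independent experiments.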

HCT116 cells = experiment: Rescue of Lenvatinib-induced pyroptosis in pretreated HCT116 cells; assay type: cell-based; conditions: then stimulated with Lenvatinib
LO2 cells [11] = experiment: MTT assay in normal liver cells LO2; assay type: cell-based; conditions: Homo sapiens, L02, 72 h, read-out: IC50, viability of normal liver cells LO2
[12] = tested on: HCT116, HepG2 and Hep3B2.1-7 cells; experiment: Cellular ROS level by flow cytometry; assay type: cell-based; conditions: 48 h, DCFH-DA
Method in brief: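 Cells seeded at 3 × 10^4 per well in 6-well plates and grown 24 h, then exposed 48 h to graded concentrations of test compound or reference drug. Intracellular ROS stained with DCFH-DA (ROS assay kit), read by flow cytometry and quantified. DCFH-DA-stained HCT116 cells were also viewed by inverted fluorescence microscopy.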

Chain of VEGFR2 (P35968 20-1356): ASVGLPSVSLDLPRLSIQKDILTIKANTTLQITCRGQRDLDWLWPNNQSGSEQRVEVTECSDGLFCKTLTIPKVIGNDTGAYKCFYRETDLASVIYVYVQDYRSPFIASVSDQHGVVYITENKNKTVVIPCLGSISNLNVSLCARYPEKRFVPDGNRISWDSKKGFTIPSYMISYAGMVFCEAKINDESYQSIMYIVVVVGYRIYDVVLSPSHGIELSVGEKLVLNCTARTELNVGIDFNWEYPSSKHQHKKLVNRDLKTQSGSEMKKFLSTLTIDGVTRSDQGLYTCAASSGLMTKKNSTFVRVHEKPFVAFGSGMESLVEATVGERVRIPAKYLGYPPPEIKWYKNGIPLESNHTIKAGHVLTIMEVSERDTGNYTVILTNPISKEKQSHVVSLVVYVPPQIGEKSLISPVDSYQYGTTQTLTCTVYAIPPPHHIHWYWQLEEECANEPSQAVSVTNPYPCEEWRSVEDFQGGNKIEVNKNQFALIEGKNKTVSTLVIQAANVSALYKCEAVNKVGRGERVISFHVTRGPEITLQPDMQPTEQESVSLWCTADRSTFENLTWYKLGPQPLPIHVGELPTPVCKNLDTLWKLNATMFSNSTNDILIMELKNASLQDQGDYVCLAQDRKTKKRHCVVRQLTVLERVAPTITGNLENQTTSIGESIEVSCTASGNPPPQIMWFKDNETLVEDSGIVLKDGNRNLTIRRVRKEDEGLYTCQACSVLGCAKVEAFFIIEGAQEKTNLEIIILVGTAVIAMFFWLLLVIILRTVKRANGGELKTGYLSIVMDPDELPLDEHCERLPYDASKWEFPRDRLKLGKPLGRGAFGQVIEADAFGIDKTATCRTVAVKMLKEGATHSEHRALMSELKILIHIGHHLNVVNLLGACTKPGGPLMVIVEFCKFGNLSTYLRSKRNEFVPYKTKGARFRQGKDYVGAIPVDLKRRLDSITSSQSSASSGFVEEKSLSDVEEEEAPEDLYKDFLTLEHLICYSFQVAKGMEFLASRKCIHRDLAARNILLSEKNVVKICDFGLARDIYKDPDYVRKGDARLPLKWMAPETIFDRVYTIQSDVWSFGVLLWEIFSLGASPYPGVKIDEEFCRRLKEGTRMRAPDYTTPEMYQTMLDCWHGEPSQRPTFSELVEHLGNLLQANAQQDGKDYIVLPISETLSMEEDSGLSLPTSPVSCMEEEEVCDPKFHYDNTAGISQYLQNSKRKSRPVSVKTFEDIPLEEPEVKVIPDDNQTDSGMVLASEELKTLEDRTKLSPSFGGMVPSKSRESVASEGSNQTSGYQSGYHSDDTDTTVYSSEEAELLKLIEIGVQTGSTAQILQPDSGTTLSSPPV
Chain of VEGFR3 (P35916 25-1363): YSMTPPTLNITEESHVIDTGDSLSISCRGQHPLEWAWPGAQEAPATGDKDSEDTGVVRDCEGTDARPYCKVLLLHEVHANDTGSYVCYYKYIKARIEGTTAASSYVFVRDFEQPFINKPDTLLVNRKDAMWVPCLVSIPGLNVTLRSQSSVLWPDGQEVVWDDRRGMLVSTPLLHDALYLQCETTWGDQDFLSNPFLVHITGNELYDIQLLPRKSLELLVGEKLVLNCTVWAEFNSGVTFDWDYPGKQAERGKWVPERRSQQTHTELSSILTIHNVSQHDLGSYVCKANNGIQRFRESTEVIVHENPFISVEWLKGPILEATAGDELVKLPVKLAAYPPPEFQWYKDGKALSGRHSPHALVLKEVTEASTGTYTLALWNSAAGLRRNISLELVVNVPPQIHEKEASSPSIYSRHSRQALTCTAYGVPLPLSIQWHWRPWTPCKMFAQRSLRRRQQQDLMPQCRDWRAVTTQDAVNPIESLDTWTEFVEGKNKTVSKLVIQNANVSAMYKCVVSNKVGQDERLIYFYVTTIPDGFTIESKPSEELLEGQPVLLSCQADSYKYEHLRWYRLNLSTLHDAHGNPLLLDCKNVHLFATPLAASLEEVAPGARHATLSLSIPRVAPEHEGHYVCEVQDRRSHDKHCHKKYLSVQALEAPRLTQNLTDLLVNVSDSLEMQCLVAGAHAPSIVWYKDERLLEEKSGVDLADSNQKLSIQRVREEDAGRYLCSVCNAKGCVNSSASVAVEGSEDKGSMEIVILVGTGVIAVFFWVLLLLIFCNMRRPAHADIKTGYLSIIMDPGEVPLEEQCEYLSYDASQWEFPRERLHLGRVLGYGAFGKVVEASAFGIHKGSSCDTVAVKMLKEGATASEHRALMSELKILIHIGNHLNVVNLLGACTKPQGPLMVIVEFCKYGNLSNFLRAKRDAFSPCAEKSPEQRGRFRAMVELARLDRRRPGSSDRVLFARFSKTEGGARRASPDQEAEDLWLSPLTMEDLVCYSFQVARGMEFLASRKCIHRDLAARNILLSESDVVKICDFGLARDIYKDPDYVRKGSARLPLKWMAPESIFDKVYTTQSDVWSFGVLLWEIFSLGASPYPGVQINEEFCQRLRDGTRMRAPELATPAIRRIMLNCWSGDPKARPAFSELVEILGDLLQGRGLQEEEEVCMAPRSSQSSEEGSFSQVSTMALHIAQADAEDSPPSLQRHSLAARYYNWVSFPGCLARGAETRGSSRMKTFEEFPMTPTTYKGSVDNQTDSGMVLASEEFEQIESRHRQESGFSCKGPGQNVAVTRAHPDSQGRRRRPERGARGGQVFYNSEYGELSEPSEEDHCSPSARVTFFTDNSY
Chain of VEGFR1 (P17948 27-1338): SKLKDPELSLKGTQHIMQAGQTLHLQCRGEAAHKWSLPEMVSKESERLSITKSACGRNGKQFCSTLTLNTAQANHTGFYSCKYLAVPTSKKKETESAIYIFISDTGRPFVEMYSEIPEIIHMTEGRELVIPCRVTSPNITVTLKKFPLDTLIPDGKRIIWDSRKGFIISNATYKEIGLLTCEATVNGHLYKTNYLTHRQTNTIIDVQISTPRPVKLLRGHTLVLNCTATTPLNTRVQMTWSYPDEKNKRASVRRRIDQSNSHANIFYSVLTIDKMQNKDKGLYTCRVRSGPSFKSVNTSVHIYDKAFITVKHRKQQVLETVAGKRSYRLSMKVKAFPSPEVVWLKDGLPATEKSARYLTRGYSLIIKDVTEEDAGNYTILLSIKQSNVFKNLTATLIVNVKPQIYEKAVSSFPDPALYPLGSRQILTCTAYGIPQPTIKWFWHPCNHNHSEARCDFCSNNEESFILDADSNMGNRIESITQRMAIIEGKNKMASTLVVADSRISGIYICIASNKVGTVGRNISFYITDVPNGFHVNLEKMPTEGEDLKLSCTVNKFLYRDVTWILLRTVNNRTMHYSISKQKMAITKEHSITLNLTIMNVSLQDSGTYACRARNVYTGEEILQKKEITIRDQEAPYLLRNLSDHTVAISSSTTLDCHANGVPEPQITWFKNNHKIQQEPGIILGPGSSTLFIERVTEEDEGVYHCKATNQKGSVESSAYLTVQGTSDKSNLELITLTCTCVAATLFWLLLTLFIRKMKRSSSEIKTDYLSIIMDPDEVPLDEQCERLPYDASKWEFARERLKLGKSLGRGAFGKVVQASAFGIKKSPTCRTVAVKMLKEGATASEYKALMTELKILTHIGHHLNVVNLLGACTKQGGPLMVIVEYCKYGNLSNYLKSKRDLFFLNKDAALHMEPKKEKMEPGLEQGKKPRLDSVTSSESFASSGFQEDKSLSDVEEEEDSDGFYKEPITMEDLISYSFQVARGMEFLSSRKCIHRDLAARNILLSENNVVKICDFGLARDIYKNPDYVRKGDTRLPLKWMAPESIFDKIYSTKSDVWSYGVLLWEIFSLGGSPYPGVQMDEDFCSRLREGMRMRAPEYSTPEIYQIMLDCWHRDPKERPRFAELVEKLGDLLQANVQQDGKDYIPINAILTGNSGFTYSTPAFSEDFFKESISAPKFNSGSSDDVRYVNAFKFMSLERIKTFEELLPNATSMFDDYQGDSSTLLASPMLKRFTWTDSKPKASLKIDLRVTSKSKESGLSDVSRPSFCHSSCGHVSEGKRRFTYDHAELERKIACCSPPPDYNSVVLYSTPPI

## COCCOCCOc1cc2nccc(Oc3ccc(NC(=O)NC4CC4)c(Cl)c3)c2cc1C(N)=O [ZLF-095, 4-(3-chloro-4-(3-cyclopropylureido)phenoxy)-7-(2-(2-methoxyethoxy)ethoxy)qui noline-6-carboxamide]
VEGFR1
  IC50: 2 nM
VEGFR2
  IC50: 5 nM
VEGFR3
  IC50: 0.7 nM
HUVECs [1]; read-out: IC50, viability of VEGF165-induced HUVECs
  IC50: 1770 nM
HUVECs [1]; read-out: IC50, viability of untreated HUVECs
  IC50: 10100 nM
VEGF165-induced HUVECs
  cell proliferation (EdU): reduced cell proliferation in VEGF165-induced HUVECs in a dose-dependent manner
HUVECs [2]
  migration of HUVECs (wound healing): inhibited the migration of HUVECs slightly better than Lenvatinib
HUVECs [3]
  invasion of HUVECs (transwell): significantly inhibited the invasion of HUVECs, similar to Lenvatinib
HUVECs [4]
  capillary tube formation of HUVECs: inhibited capillary tube formation of HUVECs
[5]
  formation of intersegmental vessels (ISV): significantly suppressed the formation of intersegmental vessels (ISV), similar to Lenvatinib
VEGFR2 phosphorylation
  phosphorylation of VEGFR2 induced by 50 ng/mL VEGF-165: obviously suppressed
STAT3 phosphorylation
  STAT3 phosphorylation: significantly inhibited
ERK phosphorylation
  ERK phosphorylation: significantly inhibited
[6]
  proliferation of HepG2, Hepa3B2.1-7 and HCT116 cells: significantly inhibited
HCT116 xenograft [7]; 5 mg/kg oral once daily
  tumor inhibitory rate: 72.7%
HCT116 xenograft [7]; 15 mg/kg oral once daily
  tumor inhibitory rate: 83.9%
HCT116 xenograft [8]; 5 mg/kg oral once daily
  tumor inhibitory rate: 60.7%
HCT116 xenograft [8]; 15 mg/kg oral once daily
  tumor inhibitory rate: 72.5%
HepG2 xenograft; 50 mg/kg, 25 days
  body weight: no influence on the weight
  suppression of cancer growth: 75.2%
Hep3B2.1-7 xenograft; 30 mg/kg
  growth inhibition rate: 66.6%
Hep3B2.1-7 xenograft; 80 mg/kg
  growth inhibition rate: 81.5%
Hep3B2.1-7 xenograft; dose levels up to 80 mg/kg
  gross abnormalities: no gross abnormalities were observed
Tumor tissues; immunohistochemistry
  expression of Ki67 in tumor tissues: significantly decreased
Tumor tissues
  micro-vessel density of tumors (CD31): markedly decreased
  number of apoptotic cells in tumor tissues (TUNEL): increased
Sub-acute toxicity study; 100 mg/kg oral
  liver images and H&E: no visible abnormalities in the liver
  serum levels of BUN, CREA, GLB, UREAL, ALP, AST and ALT: No aberrant serum levels
  deaths during the study: none
Sub-acute toxicity study; 100 mg/kg oral, vs vehicle
  body weight: no significant changes in body weight
LO2 cells [9]
  cell morphology (pyroptosis): no such change was seen
[10]
  cleaved-caspase3 / caspase3 activation: increased caspase3 activation
  expression of N-GSDME: had no effect

## COC(=O)CC[C@H](NC(=O)[C@H](CC(=O)OC)NC(=O)OCc1ccccc1)C(=O)N[C@H](C(=O)N[C@@H](CC(=O)OC)C(=O)CF)C(C)C [Z-DEVD-FMK]
HCT116 cells
  effect on Lenvatinib-induced cell swelling / pyroptosis: abolished

## COc1cc2nccc(Oc3ccc(NC(=O)NC4CC4)c(Cl)c3)c2cc1C(N)=O [Lenvatinib, reference compound]
HCT116 xenograft [7]; 5 mg/kg
  body weight: lower body weights than ZLF-095-treated group
HCT116 xenograft [7]; 5 mg/kg oral once daily
  tumor inhibitory rate: 76.8%
HCT116 xenograft [8]; medium-term (metaphase) HCT116 model, 5 mg/kg
  body weight: lower body weights than ZLF-095-treated group
HCT116 xenograft [8]; 5 mg/kg oral once daily
  tumor inhibitory rate: 66.5%
HepG2 xenograft; 30 mg/kg, after 16 days
  body weight / lethality: marked loss of body weight led to death in mice
Hep3B2.1-7 xenograft; 30 mg/kg, day 15
  body weight: sustained weight loss
Hep3B2.1-7 xenograft; 30 mg/kg
  growth inhibition rate: 78.1%
Sub-acute toxicity study; 40 mg/kg oral
  levels of ALP: notably increased
  levels of AST and ALT: decreased
  liver images and H&E: focal necrosis and significant inflammatory cell infiltration
  body weight: obvious body weight loss
  deaths during the study: 5/5
LO2 cells [11]
  IC50: 14000 nM
LO2 cells [9]
  cell morphology (pyroptosis): large bubbles bulging from the cell membrane
[10]
  cleaved-caspase3 / caspase3 activation: obviously up‐regulated
  expression of N-GSDME: obviously up‐regulated
[12]
  intracellular ROS levels: significantly increased

## CC(=O)N[C@@H](CS)C(=O)O [NAC]
HCT116 cells
  effect on Lenvatinib-induced cell swelling / pyroptosis: rescue Lenvatinib-induced pyroptosis
